# Results collected from several papers.
# Compare with care: the assays were run in different laboratories.
Structure (SMILES),medium,concentration,time,pH,Papp
COc1ccc(C[C@@H]2NC(=O)[C@@H](CC(C)C)NC(=O)[C@H](CCSC)NC(=O)[C@H](CC(C)C)NC(=O)[C@@H](CC(C)C)NC(=O)[C@H]3CCCN3C2=O)cc1,PAMPA,10 µM,7 h,,13 ×10⁻⁶ cm/s
O=C1NC(=O)C(c2ccccc2)(c2ccccc2)N1,PAMPA,200 µM,5 h,pH 7.4,6.1 ×10⁻⁶ cm/s
O=C1[O][Pt]2([NH][C@@H]3CCCC[C@H]3[NH]2)[O]C1=O (relative stereo),PAMPA,,,pH 6.8,0.448 ×10⁻⁶ cm/s
O=c1cc(-c2ccc(O)cc2)oc2cc(O)cc(O)c12,PAMPA-BBB,1 µM,18 h,,13.9 ×10⁻⁶ cm/s
COCCOCCOCCOc1c(OC)cc2cc(C(=O)N3C[C@@H](CCl)c4c3cc(O)c3[nH]c(C(=O)OC)cc43)[nH]c2c1OC,PAMPA,1 µM,5 h,pH 7.4,4.2 ×10⁻⁶ cm/s
O=C(Nc1cccc(B(O)O)c1)c1cccc(OCc2ccccc2)c1,PAMPA,200 µM,5 h,pH 7.4,0.1 ×10⁻⁶ cm/s
COCCOCCOCCOCCOc1c(OC)cc2cc(C(=O)N3C[C@@H](CCl)c4c3cc(O)c3[nH]c(C(=O)OC)cc43)[nH]c2c1OC,PAMPA,1 µM,5 h,pH 7.4,10 ×10⁻⁶ cm/s
CC[C@@H](C)[C@@H]1NC(=O)[C@@H](CC(C)C)NC(=O)CN(C)C(=O)[C@H]([C@H](C)CC)NC(=O)[C@@H](CC(C)C)NC(=O)CN(C)C1=O,PAMPA,,,,38 ×10⁻⁶ cm/s
CN1CCN([C@@H](c2ccccc2)c2ccc(Cl)cc2)CC1,PAMPA,,,,1830 ×10⁻⁶ cm/s
Cc1nc([C@@](C)(CC2CC2)NC(=O)c2cc(OCC(F)(F)F)c(C3CC3)cn2)no1,PAMPA,,,,2.44 ×10⁻⁶ cm/s
CC(C)[C@H]1C(=O)N[C@@H](CCCN=C(N)N)C(=O)NCC(=O)N[C@@H](CC(=O)O)C(=O)N[C@H](Cc2ccccc2)C(=O)N1C,Caco-2,,,,~0.1 ×10⁻⁶ cm/s
O=C(Nc1ccc2c(c1)B(O)OC2)c1ccc(OCc2ccc(Cl)cc2)cc1,PAMPA,200 µM,5 h,pH 7.4,4.4 ×10⁻⁶ cm/s
COc1ccc(C[C@@H]2NC(=O)[C@@H](CC(C)C)NC(=O)[C@H](C)NC(=O)[C@H](CC(C)C)NC(=O)[C@@H](CC(C)C)NC(=O)[C@H]3CCCN3C2=O)cc1,PAMPA,10 µM,7 h,,19 ×10⁻⁶ cm/s
Cc1nonc1Cn1nnc2c(N3CC[C@H](O)C3)nc(C(C)(C)C)nc21,PAMPA,,,,2.2 ×10⁻⁶ cm/s
N#Cc1ccc(COc2cccc(C(=O)Nc3ccc4c(c3)B(O)OC4)c2)cc1,PAMPA,200 µM,5 h,pH 7.4,0.076 ×10⁻⁶ cm/s
